Reference: publication PMC2194103 (The Journal of Experimental Medicine, 2002)

Key:
[1] = system: peripheral CD4+ T cells of the 1B6 transgenic mouse; experiment: Proliferation of naive ex-vivo 1B6 TCR transgenic T cells; format: cell-based; conditions: LNCs from 1B6 TCR transgenic mouse, [3H]thymidine added after 48 h; Fig. 1
Procedure, shortened: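 Lymph node cells from a 1B6 TCR transgenic mouse were stimulated in culture with different peptide ligands. Per the general proliferation method, cultures were run in triplicate. After 48 h, [3H]thymidine (1 μCi/well) was added for the final 16 h before harvest. Incorporation was read by scintillation counting.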

[2] = system: CD4+ 1B6 Rag2−/− T cell lines; experiment: Cytokine ELISA on 1B6 T cell lines; format: cell-based, mouse; conditions: supernatants after 40 h, Fig. 3
I-A^s = target: T1, I-A^s (Mus musculus, UniProt P06345+P14437); conditions: binding to I-A^s relative to W144 (1.0); cited from earlier work
T1 sequence (P14437 1-233): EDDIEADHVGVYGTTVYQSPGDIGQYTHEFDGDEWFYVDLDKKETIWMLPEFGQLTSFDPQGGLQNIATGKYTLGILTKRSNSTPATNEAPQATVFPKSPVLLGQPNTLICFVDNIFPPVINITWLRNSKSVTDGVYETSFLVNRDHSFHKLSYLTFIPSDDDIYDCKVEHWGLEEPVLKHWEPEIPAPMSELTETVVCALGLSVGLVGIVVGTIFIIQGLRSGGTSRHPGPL
T1 sequence (P06345 28-263): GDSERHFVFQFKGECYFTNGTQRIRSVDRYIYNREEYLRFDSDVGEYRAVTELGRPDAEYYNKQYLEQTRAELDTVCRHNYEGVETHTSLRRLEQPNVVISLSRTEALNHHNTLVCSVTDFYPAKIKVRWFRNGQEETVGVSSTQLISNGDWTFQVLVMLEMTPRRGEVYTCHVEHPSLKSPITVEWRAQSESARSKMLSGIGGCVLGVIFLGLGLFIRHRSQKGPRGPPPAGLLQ

Q1.1B6 T cell clone = conditions: representative experiment; cited from earlier work

Row | Sequence | Stimulatory potential for proliferation (hierarchy of response) [1] | Secretion of IL-2 by desensitized cells [2] | Relative MHC binding (I-A^s) | Cytokine IL-4 (Q1.1B6 T cell clone) | Cytokine TNF-α (Q1.1B6 T cell clone) | Cytokine IFN-γ (Q1.1B6 T cell clone) | Cytokine IL-2 (Q1.1B6 T cell clone)
1 | HSLGKLLGHPDKF [Ligand L144] | superagonist ligand | selectively blunted | 0.8 | 390 pg/mL | 420 pg/mL |  | 
2 | HSLGKQLGHPDKF [Ligand Q144] | agonist |  | 0.6 | 200 pg/mL | <50 pg/mL | 9,052 pg/ml | <50 pg/mL
3 | HSLGKWLGHPDKF [Ligand W144, reference compound] | weaker ligand |  | 1.0 | <50 pg/mL | <50 pg/mL | 420 pg/mL | <50 pg/mL
